# The list is not random: actives were taken first. Their share in the collection is about 2.6%.
# SIRT5 inh = inhibitors of human sirtuin-5 desuccinylase; Q9NXA8; Purified SirT5, succinyl-peptide AMC, trypsin-coupled fluorescence; inhibition, % at 15 µM; 330,000 tested, 1.1% active; in the data active = inhibition above about 15%
# NSD2 HMT inh = inhibitors of human histone methyltransferase NSD2; O96028; NSD2 peptide methylation, AlphaScreen, 120 min; inhibition, % at 12.5 µM; 310,000 tested, 0.54% active; in the data active = inhibition above about 50%
# UCH37 inh = blocks the human deubiquitinase UCH37. Q9Y5K5. purified proteasome/UCH37, Ub-AMC cleavage fluorescence. inhibition, % (test concentration not listed). 330,000 tested, 0.33% active;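 active = mean inhibition over replicate wells above about 20%, limit read from the data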
#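 System: Proteasome-associated human UCH37 deubiquitinase; Input: 0.15 nM proteasome in added enzyme buffer; Also added: Ub-AMC substrate from 1 µM stock; Incubation: 30 min compound-proteasome preincubation then 25 min substrate reaction, room temperature; Detection: fluorescence, ex 355 nm, em 460 nm; Read-out: % inhibition of Ub-AMC cleavage fluorescence; Benchmarks: no-proteasome and no-compound wells.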
# FGF22 binding = shifts melting point of recombinant human FGF22. Q9HCT0. recombinant FGF22 thermal shift, SYPRO orange fluorescence; percent of sucrose octasulfate shift, DMSO zero. activity (Tm shift, normalised), % at 9.99 µM. 340,000 tested, 1.5% active;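 active = mean Tm shift, scaled 0 neutral to 100 positive control, at about 1.3% or above, every replicate too, limit read from the data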
# Casp6 inh = caspase-6 (human) enzyme inhibition; purified caspase-6, Z-VEID-R110 cleavage fluorescence; P55212; 350,000 tested, 0.53% active; AID 686996; inhibition, % at 12.5 µM;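 active = mean inhibition across replicates at least about 35%, with every replicate also reaching that limit, limit read from the data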
# Hits are given with their value; . = inactive; / = no result shown.
SMILES,SIRT5 inh,NSD2 HMT inh,UCH37 inh,FGF22 binding,Casp6 inh
COc1ccc(NC(=S)NCCc2ccccc2)c(C)c1,.,.,.,.,36
COC/C=C/C1=CC2=CC(=O)C(C)(OC(=O)c3cnc4ccccc4n3)C(=O)C2=CN1CC1CC1 (stereo not drawn),/,/,40.7,/,/
CCNc1nc(SC(C)C(=O)Nc2ccccc2)nc(N(C)C)n1 (stereo not drawn),.,.,.,43,.
O=C(O)CCCC(=O)Nc1ccccc1C(=O)N1CCOCC1,28.4,.,.,.,.
C[C@@H]1CN([C@@H](C)CO)C(=O)c2cc(C#CC3CC3)cnc2O[C@@H]1CN(C)C,.,/,/,.,.
Cc1ccccc1S(=O)(=O)N1CC(=O)N2[C@@H](CO)[C@H](c3ccc(C#CCC4CCCC4)cc3)[C@@H]2C1,16,/,/,/,.
COc1ccc(C(=O)NC(=S)Nc2ccc(CN3CCOCC3)cc2)cc1Br,15.7,.,.,.,.
O=C(C1CC1)N1CC[C@@H]2[C@H](CO)Nc3ccc(-c4ccc(F)cc4)cc3[C@@H]21,.,/,/,.,.
CO[C@H](CN(C)C(=O)c1ccccc1F)[C@@H](C)CN([C@H](C)CO)S(=O)(=O)c1ccccc1,.,/,/,.,.
CC(CC(=O)Nc1cccc(F)c1)=NNC(=O)c1ccncc1,/,/,.,/,/
CN(C)/C=C/C(=O)c1ccc(Cl)cc1,/,.,.,/,/
Cc1ccccc1-c1ccccc1[C@H]1[C@@H](C#N)N(C(=O)c2ccccc2)[C@@H]1CO,26,/,/,.,.
O=C(NC1=C(Nc2ccc(Cl)cc2)C(=O)c2ccccc2C1=O)c1ccccc1,.,.,.,.,.
O=C(C[C@@H]1CC[C@@H](NC(=O)Nc2cc(F)ccc2F)[C@H](CO)O1)Nc1ccc(-c2ccccc2)cc1,.,/,/,.,.
C#CCOCCOCCOCCNc1nc(N2CCN(C(=O)C(Cc3ccc(O)cc3)n3cc(C(N)CC(C)C)nn3)CC2)nc(N2CCN(C(=O)C(Cc3cc4ccccc4[nH]3)n3cc(C(N)Cc4ccc(O)cc4)nn3)CC2)n1 (stereo not drawn),/,/,.,/,/
COc1ccc(C(=O)NC(C)Cc2c[nH]c3ccccc23)cc1 (stereo not drawn),/,.,/,43.2,.
CSC1=NCCN1S(=O)(=O)c1ccc(Cl)cc1,.,.,.,.,.
C[C@H](CO)N1C[C@H](C)[C@H](CN(C)Cc2ccc(C(=O)O)cc2)Oc2ccc(NS(=O)(=O)c3cccs3)cc2C1=O,.,/,/,.,.
CO[C@H]1CN(C)C(=O)c2cc(NC(=O)CC(F)(F)F)ccc2OC[C@@H](C)N(C(=O)C2CCCCC2)C[C@@H]1C,28.4,/,/,.,.
Cc1ncc([N+](=O)[O-])n1CCOC(=O)C12CC3CC(CC(C3)C1)C2,.,.,.,.,.
COc1ccc(S(=O)(=O)Nc2ccc3c(c2)C(=O)N([C@@H](C)CO)C[C@@H](C)[C@H](CN(C)S(=O)(=O)c2ccccc2)OCCCC[C@H](C)O3)cc1,22,/,/,.,.
Cc1ccc(N(C(=O)c2csnn2)C(C(=O)NC2CCCCC2)c2ccco2)cc1 (stereo not drawn),79,.,.,.,.
C[C@H](CO)N1C[C@H](C)[C@@H](CN(C)C(=O)NC2CCCCC2)Oc2ccc(N(C)C)cc2C1=O,.,/,/,.,.
CC(=O)Nc1cccc(C(=O)/C=C/c2ccc(/C=C/C(=O)c3cccc(NC(C)=O)c3)cc2)c1,.,.,/,43,.
COc1ccc(S(=O)(=O)N(C)C[C@@H]2Oc3ccc(NC(=O)CCC(F)(F)F)cc3C(=O)N([C@H](C)CO)C[C@H]2C)cc1,34,/,/,.,.
SMILES,SIRT5 inh,NSD2 HMT inh,UCH37 inh,FGF22 binding,Casp6 inh
O=C(CCSc1ccccc1)N1CCOCC1,/,.,.,/,/
CC(C1SC(=S)NC1=O)C1SC(=S)NC1=O (stereo not drawn),.,.,/,.,68
Cc1ccc(S(=O)(=O)Nc2ccc3c(c2)C(=O)N([C@@H](C)CO)C[C@H](C)[C@@H](CN(C)C(=O)Nc2ccccc2)OCCCC[C@H](C)O3)cc1,16.6,/,/,.,.
O=C(Cc1ccccc1)NN1C(=O)/C(=C/c2ccccc2C(=O)O)SC1=S,.,.,.,.,61.9
N#CC1=C(N)OC2=C(C(=O)CC(c3ccco3)C2)C1c1ccc(OCc2c(F)cccc2Cl)cc1 (stereo not drawn),/,.,32,/,/
COc1cccc(NC(=O)N[C@H]2C=C[C@H](CC(=O)N3CCOCC3)O[C@@H]2CO)c1,.,/,/,.,.
CC(=O)c1cccc(CN2CCN(C(C)C)C(CCO)C2)c1 (stereo not drawn),.,.,.,43.5,.
Cn1ncc2c(Nc3cc(Cl)cc(Cl)c3)ncnc21,.,.,.,.,.
O=C(Cc1ccccc1)N[C@@H]1CC[C@@H](CC(=O)N2CCCCC2)O[C@H]1CO,.,/,/,.,.

# Screens from PubChem BioAssay.
